Results published in ChEMBL document CHEMBL1137720, “New acyclic nucleosides analogues as potential analgesic, anti-inflammatory, anti-oxidant and anti-microbial derived from pyrimido[4,5-b]quinolines” (2009).

Columns and labels:
Rattus norvegicus [1] = assay: Antiinflammatory activity in Sprague-Dawley rat assessed as inhibition of carrageenan-induced paw edema after 4 hrs; format: functional
Summary of the method: (§1)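 Adult female Sprague-Dawley rats, 150–180 g, were used (n = 6 per group). Paw volume increase after carrageenan was read at 1, 2, 3 and 4 h. % edema inhibition was calculated against untreated controls. The reference drug was given orally at 10 mg/kg as an aqueous suspension.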

Mus musculus [2] = species: Mus musculus; assay: Analgesic activity in Swiss mouse assessed as reaction time after 30 mins by hot plate test; format: functional
Summary of the method: (§2)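 Swiss mice of both sexes, 25–30 g, were housed at 22 ± 1 °C on a 12 h light/dark cycle with free access to diet and water. Hot-plate testing followed Turner's method.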

Mus musculus [3] = species: Mus musculus; assay: Analgesic activity in Swiss mouse assessed as reaction time after 60 mins by hot plate test; format: functional; summary of the method: as §2
Mus musculus [4] = species: Mus musculus; assay: Analgesic activity in Swiss mouse assessed as reaction time after 90 mins by hot plate test; format: functional; summary of the method: as §2
[5] = Antioxidant activity in Sprague-Dawley rat erythrocytes assessed as ABTS-induced hemolysis after 1 hr; format: functional, Erythrocyte; parameters: concentration or dose not given beside the values
[6] = Antioxidant activity assessed as inhibition of ABTS-oxidation in 0.1 M phosphate buffer at pH 7; format: functional
Summary of the method: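 ABTS (60 µM, 2 mL) was mixed with MnO2 (25 mg/mL) in 0.1 M phosphate buffer pH 7, then shaken, centrifuged and filtered. Radical solution A734 was set to about 0.5. MeOH/buffer served as negative control.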

Escherichia coli = assay: Antibacterial activity against Escherichia coli ATCC 23566 at 100 ug/disk after 24 to 48 hrs by agar disk diffusion method; format: functional; conditions: read-out: DIZ
Summary of the method: (§3)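 Agar disc diffusion used sterile 5 mm filter-paper discs loaded with 100 µg per disc, with DMSO as solvent. Plates were incubated 24–28 h at 37 °C and inhibition zone diameters measured: 6–10 mm slight, 11–15 mm moderate, >15 mm high. For MIC, discs carried varying amounts, and MIC was the lowest amount giving no visible growth.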

Pseudomonas aeruginosa = assay: Antibacterial activity against Pseudomonas aeruginosa ATCC 10145 at 100 ug/disk after 24 to 48 hrs by agar disk diffusion method; format: functional; conditions: read-out: DIZ; summary of the method: as §3
Staphylococcus aureus = assay: Antibacterial activity against Staphylococcus aureus ATCC 25923 at 100 ug/disk after 24 to 48 hrs by agar disk diffusion method; format: functional; conditions: read-out: DIZ; summary of the method: as §3
Candida albicans = assay: Antimicrobial activity against Candida albicans ATCC 14053 at 100 ug/disk after 5 days by agar disk diffusion method; format: functional; conditions: ATCC 14053, 120 h, read-out: DIZ
Aspergillus fumigatus = assay: Antimicrobial activity against Aspergillus fumigatus ATCC 96918 at 100 ug/disk after 5 days by agar disk diffusion method; format: functional; conditions: ATCC 96918, 120 h, read-out: DIZ
Rattus norvegicus [7] = assay: Antiinflammatory activity in Sprague-Dawley rat assessed as inhibition of carrageenan-induced paw edema after 1 hr; format: functional; summary of the method: as §1
Rattus norvegicus [8] = assay: Antiinflammatory activity in Sprague-Dawley rat assessed as inhibition of carrageenan-induced paw edema after 2 hrs; format: functional; summary of the method: as §1
Rattus norvegicus [9] = assay: Antiinflammatory activity in Sprague-Dawley rat assessed as inhibition of carrageenan-induced paw edema after 3 hrs; format: functional; summary of the method: as §1
Nucleic Acid = assay: Inhibition of bleomycin-induced DNA damage assessed as absorbance at 532 nm after 1 hr at 37 degC; format: nucleic-acid assay
Summary of the method: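 The 0.5 mL reaction contained calf thymus DNA (0.5 mg/mL), bleomycin sulfate (0.05 mg/mL), MgCl2 (5 mM), FeCl3 (50 µM) and compound at varying concentrations. After 1 h at 37 °C, the reaction was stopped with EDTA. TBA (1%) and HCl (25%) were added, followed by 10 min at 80 °C. After centrifugation, DNA damage was read as A532.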

Rattus norvegicus [10] = assay: Antiinflammatory activity in Sprague-Dawley rat assessed as inhibition of carrageenan-induced paw edema at 10 mg/kg, po after 4 hrs; format: functional; summary of the method: as §1
Rattus norvegicus [11] = assay: Antiinflammatory activity in Sprague-Dawley rat assessed as inhibition of carrageenan-induced paw edema at 10 mg/kg, po after 1 hr; format: functional; summary of the method: as §1
Rattus norvegicus [12] = assay: Antiinflammatory activity in Sprague-Dawley rat assessed as inhibition of carrageenan-induced paw edema at 10 mg/kg, po after 3 hrs; format: functional; summary of the method: as §1
Rattus norvegicus [13] = species: Rattus norvegicus; assay: animal or person; conditions: Sprague-Dawley, po, 2 h, read-out: INH

Row | SMILES | inhibition (INH) (Rattus norvegicus [1]) | Activity (Mus musculus [2]) | Activity (Mus musculus [3]) | Activity (Mus musculus [4]) | Activity [5] | inhibition [6] | zone of inhibition at 100 µg/disc (Escherichia coli) | zone of inhibition at 100 µg/disc (Pseudomonas aeruginosa) | zone of inhibition at 100 µg/disc (Staphylococcus aureus) | zone of inhibition at 100 µg/disc (Candida albicans) | zone of inhibition at 100 µg/disc (Aspergillus fumigatus) | inhibition (INH) (Rattus norvegicus [7]) | inhibition (INH) (Rattus norvegicus [8]) | inhibition (INH) (Rattus norvegicus [9]) | deltaA (Nucleic Acid) | inhibition in vivo at 10 mg/kg (Rattus norvegicus [10]) | inhibition in vivo at 10 mg/kg (Rattus norvegicus [11]) | inhibition in vivo at 10 mg/kg (Rattus norvegicus [12]) | inhibition in vivo at 10 mg/kg (Rattus norvegicus [13])
1 | CC(=O)OC[C@@H](OC(C)=O)[C@@H](OC(C)=O)[C@@H](OC(C)=O)[C@@H](OC(C)=O)c1n[nH]c2nc3nc4c(c(-c5ccc(Cl)cc5)c3c(=O)n12)CCC/C4=C\c1ccc(Cl)cc1 | 19.57% | 2.483 s | 2.667 s | 2.633 s | 8.18% | 40.7% | 14 mm | 12 mm | 13 mm | 11 mm | 12 mm | 18.75% | 14.8% | 13.28% | – | – | – | – | –
2 | O=c1[nH]c(=S)[nH]c2nc3c(c(-c4ccccc4)c12)CCC/C3=C\c1ccccc1 | 25% | 2.7 s | 2.65 s | 2.583 s | 35.75% | 44.4% | 17 mm | 15 mm | 14 mm | 11 mm | 13 mm | 31.25% | 24% | 27.54% | – | – | – | – | –
3 | NNc1nc2nc3c(c(-c4ccc(Cl)cc4)c2c(=O)[nH]1)CCC/C3=C\c1ccc(Cl)cc1 | 35.19% | 3.7 s | 4.067 s | 6.617 s | 5.45% | 59.3% | 22 mm | 20 mm | 18 mm | 13 mm | 11 mm | 34.38% | 34% | 37.68% | – | – | – | – | –
4 | O=c1c2c(-c3ccc(Cl)cc3)c3c(nc2nc2[nH]nc([C@H](O)[C@H](O)[C@H](O)[C@H](O)CO)n12)/C(=C/c1ccc(Cl)cc1)CCC3 | 40.62% | 4.65 s | 7.4 s | 9.567 s | 4.23% | 81.5% | 24 mm | 22 mm | 19 mm | 12 mm | 16 mm | 62.5% | 44% | 42.03% | 0.026 | – | – | – | –
5 | CC(=O)OC[C@@H](OC(C)=O)[C@@H](OC(C)=O)[C@@H](/C=N/Nc1nc2nc3c(c(-c4ccc(Cl)cc4)c2c(=O)n1OC(C)=O)CCC/C3=C\c1ccc(Cl)cc1)OC(C)=O | 22.22% | 3.667 s | 3.483 s | 4.583 s | 30.75% | 35.2% | 14 mm | 15 mm | 13 mm | 10 mm | 8 mm | 18.75% | 28% | 28.98% | – | – | – | – | –
6 | CC(=O)Oc1ccccc1C(=O)O [ASPIRIN] | – | 5.1 s | 7.683 s | 8.65 s | – | – | – | – | – | – | – | – | – | – | – | – | – | – | –
7 | O=c1c2c(-c3ccc(Cl)cc3)c3c(nc2nc2[nH]nc([C@H](O)[C@@H](O)[C@@H](O)[C@H](O)CO)n12)/C(=C/c1ccc(Cl)cc1)CCC3 | 50% | 3.767 s | 5.45 s | 6.767 s | 4.01% | 83.7% | 20 mm | 19 mm | 20 mm | 11 mm | 7 mm | 50% | 56% | 49.27% | 0.029 | – | – | – | –
8 | O=C(O)c1cn(C2CC2)c2cc(N3CCNCC3)c(F)cc2c1=O [CIPROFLOXACIN] | – | – | – | – | – | – | – | 24 mm | 24 mm | – | – | – | – | – | – | – | – | – | –
9 | CC(=O)OC[C@@H](OC(C)=O)[C@H](OC(C)=O)[C@H](OC(C)=O)[C@@H](OC(C)=O)c1n[nH]c2nc3nc4c(c(-c5ccc(Cl)cc5)c3c(=O)n12)CCC/C4=C\c1ccc(Cl)cc1 | 17.19% | 2.65 s | 2.667 s | 2.483 s | 8.33% | 42.6% | 14 mm | 10 mm | 10 mm | 11 mm | 11 mm | 21.88% | 14% | 18.48% | – | – | – | – | –
10 | CC(=O)OC[C@@H](OC(C)=O)[C@@H](OC(C)=O)[C@H](/C=N/Nc1nc2nc3c(c(-c4ccc(Cl)cc4)c2c(=O)n1OC(C)=O)CCC/C3=C\c1ccc(Cl)cc1)OC(C)=O | 26.56% | 3.5 s | 3.483 s | 4.033 s | 6.06% | 40.7% | 14 mm | 13 mm | 11 mm | 7 mm | 11 mm | 15.62% | 20.37% | 26.09% | – | – | – | – | –
11 | COc1ccc2c(c1)c(CC(=O)O)c(C)n2C(=O)c1ccc(Cl)cc1 [INDOMETHACIN] | – | – | – | – | – | – | – | – | – | – | – | – | – | – | – | 57.8% | 50% | 65.2% | 58%
12 | O=c1c2c(-c3ccc(Cl)cc3)c3c(nc2nc2[nH]nc([C@@H](O)[C@H](O)[C@H](O)CO)n12)/C(=C/c1ccc(Cl)cc1)CCC3 | 46.67% | 3.6 s | 5.933 s | 8.433 s | 3.51% | 66.7% | 20 mm | 19 mm | 20 mm | 12 mm | 16 mm | 40.62% | 52% | 45.31% | 0.05 | – | – | – | –
13 | O=c1c2c(-c3ccc(Cl)cc3)c3c(nc2nc2[nH]nc([C@H](O)[C@H](O)[C@H](O)CO)n12)/C(=C/c1ccc(Cl)cc1)CCC3 | 39.81% | 3.55 s | 5.35 s | 6.667 s | 3.42% | 68.8% | 18 mm | 18 mm | 22 mm | 13 mm | 13 mm | 46.88% | 40.58% | 39.06% | 0.045 | – | – | – | –
14 | O=C1O[C@H]([C@@H](O)CO)C(O)=C1O [ASCORBIC ACID] | – | – | – | – | 3.93% | – | – | – | – | – | – | – | – | – | 0.026 | – | – | – | –
15 | CC(=O)N1CCN(c2ccc(OCC3COC(Cn4ccnc4)(c4ccc(Cl)cc4Cl)O3)cc2)CC1 (configuration not stated) [KETOCONAZOLE] | – | – | – | – | – | – | – | – | – | 21 mm | 19 mm | – | – | – | – | – | – | – | –
